Molecules are shown by their SMILES. Active and inactive are the calls of the source.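 Rule for the calls, unless noted: active = visually confirmed hit in the image check and inhibition above 20%; inconclusive = visually confirmed hit but inhibition not above 20%; inactive = no visual hit in the image check.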

What is called inhibition is the relative decrease from the control value, in per cent.

Test [1] in a line: inhibitors of TNFa-induced NFkB p65 translocation, primary screen, imaging, HUVEC, MLSMR starter and 10KST1 sets (AID 438;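 active = inhibition above 20% together with a positive visual image hit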;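 note: compound added about 3h40 before a 20 min TNFalpha stimulation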;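 for inhibition: signal is the nuclear over cytoplasmic p65 intensity ratio per well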). The settings on record: HUVEC TNFa-induced p65 nuclear translocation; cell count: measured here: nuclei count (cytotoxicity indicator), at 2.08 µM; inhibition: at 2 µM, stronger effect = higher value, 0% TNFa-plus-vehicle, 100% no-TNFa wells.
A short description of test [2]: inhibitors of E-selectin induction by TNFa, primary screen, imaging, HUVEC, immunofluorescence, MLSMR starter and 10KST1 sets (AID 487).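 For inhibition: signal is fraction of cell area covered by stained E-selectin grains.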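 For nuclei count: 100% = median nuclei count of all wells on the same plate.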 Particulars: HUVEC TNFalpha-induced E-selectin immunofluorescence imaging, at 2 µM; inhibition: stronger effect = higher value; nuclei count: measured here: cell number, toxicity.
Test [3] can be described thus: DUSP6 inhibitors restoring Erk phosphorylation by chemical complementation, primary imaging in DUSP6-transfected HeLa (AID 609;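 active = compounds giving at least 50% inhibition in the cell-based MKP-3 phosphatase rescue imaging test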;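 for inhibition: phospho-Erk level distribution per well compared with pooled transfected vehicle control wells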). Particulars: HeLa MKP-3 transfected, phospho-Erk imaging KS statistic, at 10 µM, cells stimulated with TPA for 15 min.
The target of test [4] is Dual specificity protein phosphatase 6 (Homo sapiens) (UniProt Q16828). Described as above. The settings on record: HeLa MKP-3 transfected, phospho-Erk imaging KS statistic; at 10 µM; stronger effect = higher value; cells stimulated with TPA for 15 min.
The target in test [5] is Voltage-gated potassium channel subunit beta-2 (Rattus norvegicus) (UniProt P62483). In words: KvBeta enzyme negative modulators, primary screen, biochemical, NADPH fluorescence (AID 622;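 active = fluorescence slope higher than the sample average by over 3 SD, cut at about -0.22 in these data, passing the limit was not always enough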;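 note: slope of raw intensity against log time taken from 70 to 1610 s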). The settings on record: recombinant KvBeta, 4-cyanobenzaldehyde reduction, at 10 µM, stronger effect = higher value.
For test [6] the target is unchanged. In words: KvBeta positive modulators, primary screen, biochemical, NADPH fluorescence (AID 623;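 active = NADPH fluorescence slope more negative than the mean of all samples by about 3 SD, 99.7% confidence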;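 note: fluorescence intensity change per second fitted from 20 to 320 s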). The settings on record: Recombinant KvBeta, NADPH fluorescence decrease slope, 10 min; at 10 µM; stronger effect = lower value.
The target of test [7] is Alpha-2C adrenergic receptor (Homo sapiens) (UniProt P18825). Description: modulators of alpha2C/GIRK thallium flux, primary screen, cell-based, HEK293 alpha2C/GIRK1/2 (AID 624;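 active = fluorescence slope after compound addition differing from the mean of all screened samples at 99.7% confidence, in either direction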;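 note: slope of fluorescence ratio to pre-addition baseline per second over 15 to 24 s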). Particulars: thallium flux BTC fluorescence, at 10 µM, actives lie on both sides.
Test [8] in a line: inhibitors of larval lipid processing in zebrafish, primary screen, whole organism, PED6 fluorescence, gall bladder and intestine (AID 686;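 active = a full or partial loss of lipid-probe fluorescence in the fish gall bladder, intestine or both, judged by eye; inactive = no fluorescence loss, or compound toxic to the fish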;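 note: larvae 5 to 7 days old with five fish per well; signal comes from phospholipase A2 cleavage of quenched PED6 carried via bile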). Particulars: Zebrafish larvae PED6 lipid processing, fluorescence scoring; screened at 20 µM (by protocol). The method, boiled down: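 system = live zebrafish larvae aged 5-7 days, whole organism | probe or stimulus = ingested quenched lipid PED6 at 100 nM | doses = 20 µM single dose | timing = overnight exposure | detection = fluorescence microscopy with visual scoring of gall bladder and intestine | read-out = visual per-well fluorescence inhibition score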

The nature of test [9]: inhibitors of Chlamydomonas gravitaxis, primary screen, whole organism, Chlamydomonas reinhardtii, WT vs cilia-less mutant, absorbance, 96-well (AID 463189;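 active = inhibition at or above 50% relative to wild type and mutant plate controls; inactive = inhibition below 50%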;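 note: 0% = wild type cc124 cells in DMSO and 100% = ciliumless bld1 mutant cells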). The settings on record: OD600 absorbance, 2 days, at 10 µM, stronger effect = higher value.
Setting [10] is: measured here: cell density z-score.
The mark [11] stands for this setting: measured here: nuclear c-Myc green intensity z-score.
The mark [12] stands for this setting: measured here: nuclear pErk red intensity z-score, stronger effect = higher value.

Voltage-gated potassium channel subunit beta-2 (Rattus norvegicus), sequence (P62483 whole entry, looked up): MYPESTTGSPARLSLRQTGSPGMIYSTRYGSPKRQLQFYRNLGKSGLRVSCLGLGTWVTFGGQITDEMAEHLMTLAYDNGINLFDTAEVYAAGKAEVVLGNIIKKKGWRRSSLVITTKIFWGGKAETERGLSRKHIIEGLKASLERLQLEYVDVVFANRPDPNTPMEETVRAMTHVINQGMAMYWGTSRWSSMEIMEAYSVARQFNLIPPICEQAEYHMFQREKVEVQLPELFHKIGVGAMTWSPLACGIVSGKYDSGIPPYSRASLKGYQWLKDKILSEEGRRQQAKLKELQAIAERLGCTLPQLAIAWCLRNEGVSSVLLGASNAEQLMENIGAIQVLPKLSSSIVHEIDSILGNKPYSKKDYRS
Dual specificity protein phosphatase 6 (Homo sapiens), sequence (Q16828 whole entry, looked up): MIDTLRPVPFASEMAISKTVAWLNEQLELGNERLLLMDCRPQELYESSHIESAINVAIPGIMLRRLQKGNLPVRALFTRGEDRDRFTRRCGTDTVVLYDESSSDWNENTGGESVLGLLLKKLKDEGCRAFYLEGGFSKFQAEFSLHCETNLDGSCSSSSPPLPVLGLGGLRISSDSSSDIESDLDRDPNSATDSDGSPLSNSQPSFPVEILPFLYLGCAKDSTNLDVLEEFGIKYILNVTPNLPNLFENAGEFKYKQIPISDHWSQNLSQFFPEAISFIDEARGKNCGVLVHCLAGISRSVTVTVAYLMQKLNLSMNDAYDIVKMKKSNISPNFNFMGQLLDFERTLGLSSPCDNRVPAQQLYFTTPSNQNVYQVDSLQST
Alpha-2C adrenergic receptor (Homo sapiens), sequence (P18825 whole entry, looked up): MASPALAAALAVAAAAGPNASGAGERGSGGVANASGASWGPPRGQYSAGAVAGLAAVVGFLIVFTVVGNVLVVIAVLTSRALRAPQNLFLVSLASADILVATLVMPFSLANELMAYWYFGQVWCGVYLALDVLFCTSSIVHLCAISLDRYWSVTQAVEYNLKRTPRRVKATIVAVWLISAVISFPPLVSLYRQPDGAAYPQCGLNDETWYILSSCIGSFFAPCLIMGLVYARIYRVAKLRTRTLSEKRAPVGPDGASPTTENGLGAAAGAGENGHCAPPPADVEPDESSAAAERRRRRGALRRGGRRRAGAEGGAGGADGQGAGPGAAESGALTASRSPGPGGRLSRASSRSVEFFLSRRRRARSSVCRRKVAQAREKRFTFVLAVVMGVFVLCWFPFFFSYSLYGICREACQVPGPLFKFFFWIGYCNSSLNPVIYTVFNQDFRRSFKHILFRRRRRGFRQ

For the compound `Cc1ccc(C)c(OCc2nnc(NC(=O)c3ccco3)s2)c1`, the cell count in [1] was found to be 656. Moreover, the inhibition in test [1] is -2.1% (inactive); in [2], 37.1% (inactive); in [4] it was -4.27% (inactive); in [9], -2.58% (inactive). Besides, in [2], the nuclei count stood at 191%. Besides, the z-score in test [3] (setting [10]) is -0.0885; in test [3] (setting [11]), 2.13; in [3] (setting [12]) it was -0.0889. Besides, the fluorescence slope in [5] is -0.389 (inactive). Further, in test [6], the NADPH fluorescence slope was -5.4e-05 (inactive). For the same compound, the slope in [7] was 0.0056 (inactive). The call in [8] was inactive.
With `O=C1[C@@H]2[C@H](C(=O)N1n1cnnc1)[C@H]1C=C[C@@H]2C1`, in test [1], the cell count was 618. Also, the inhibition in [1] was -4.3% (inactive); in [2], -49.4% (inactive); in [4] it was 4.25% (inactive); in test [9] it was 13.5% (inactive). Also, the nuclei count in [2] was 143%. Moreover, the z-score was -1.23 in test [3] (setting [10]), -0.0869 in test [3] (setting [11]) and -0.601 in test [3] (setting [12]). In [5], the fluorescence slope was -0.529 (inactive). Further, in test [6], the NADPH fluorescence slope is -6.9e-05 (inactive). For the same compound, the slope in test [7] is 0.00514 (inactive). In [8], the compound was called inactive.
In the case of `COc1cccc(-c2nc(N3CCN(Cc4ccccc4)CC3)c3ccccc3n2)c1O`, the cell count in [1] is 578. For the same compound, the inhibition in test [1] was -4.5% (inactive); in test [2], 7% (inactive); in test [4], 3.5% (inactive); in test [9], 8.35% (inactive). The compound further registered a nuclei count in test [2] of 126%. The values for the z-score in test [3] (setting [10]), in test [3] (setting [11]) and in [3] (setting [12]) were -0.018, 0.0703 and 0.663, respectively. Further, the fluorescence slope in [5] was -0.272 (inactive). In test [6], the NADPH fluorescence slope was 8.6e-06 (inactive). Further, in test [7], the slope was 0.0051 (inactive). Besides, the compound was called inactive in [8].
Take `Cc1ccc2[nH]c3c(c2c1)CN(C(=O)CN1CCCc2ccccc21)CC3`: the cell count in [1] stood at 557. Further, the inhibition in [1] was -8.1% (inactive); in test [2], -104% (inactive); in test [4] it was 2.92% (inactive); in test [9], 15.5% (inactive). Also, the nuclei count in test [2] came to 142%. Also, the z-score in test [3] (setting [10]) is -0.606; in [3] (setting [11]) it was -1.61; in test [3] (setting [12]) it was -0.633. For the same compound, the fluorescence slope in test [5] is -0.439 (inactive). The NADPH fluorescence slope in test [6] was -7.1e-05 (inactive). Also, the slope in test [7] was 0.00496 (inactive). For the same compound, in test [8], the outcome was “active; weak signal in gallbladder and intestine”.
For `CC(=O)Nn1cnc2c(c1=O)C1(CCCC1)Cc1ccccc1-2`, the cell count in test [1] was determined as 520. In addition, the inhibition was -1.9% (inactive) in test [1], 29.6% (inactive) in test [2], -2.69% (inactive) in test [4] and 43% (inactive) in test [9]. The same compound returned a nuclei count in test [2] of 113%. The z-score in test [3] (setting [10]) was -0.985; in test [3] (setting [11]), 1.83; in [3] (setting [12]) it was 1.16. Besides, the fluorescence slope in [5] is -0.382 (inactive). Further, the NADPH fluorescence slope in test [6] was -2e-06 (inactive). In addition, the slope in [7] is 0.0042 (inactive). Besides, the call in test [8] was inactive.
For `CC1(C)CN(O)CCN1O`, in [1], the cell count was 325. Also, the inhibition in [1] is -5.3% (inactive); in test [2], -130% (inactive); in test [4], -10.1% (inactive); in test [9], 12% (inactive). This compound showed a nuclei count in test [2] of 104%. Also, the z-score in [3] (setting [10]) was -0.173; in test [3] (setting [11]), -0.721; in test [3] (setting [12]) it was -0.0914. Moreover, the fluorescence slope in [5] was -0.452 (inactive). Further, in test [6], the NADPH fluorescence slope was -1.8e-06 (inactive). Moreover, the slope in test [7] is 0.00611 (inactive). In addition, the compound was called inactive in test [8].
On to `COc1cccc(C2=CC(c3ccccc3)n3ncnc3N2)c1` (stereo unspecified), for which the cell count in test [1] came out at 565. The inhibition in test [1] is 3.2% (inactive); in test [2], 36.2% (inactive); in test [4], -8.76% (inactive); in test [9] it was 10.9% (inactive). The nuclei count in [2] is 163%. The z-score in test [3] (setting [10]) was -0.222; in test [3] (setting [11]), -0.0591; in [3] (setting [12]), 0.0878. Further, the fluorescence slope in test [5] was -0.0434 (active). For the same compound, the NADPH fluorescence slope in test [6] was -2e-07 (inactive). Also, the slope in [7] was 0.00478 (inactive). Besides, in test [8], the compound was called inactive.

The values are drawn from PubChem BioAssay.
